Laboratory results taken from ChEMBL document CHEMBL1138222, “9-Benzylidene-naphtho[2,3-b]thiophen-4-ones as novel antimicrotubule agents-synthesis, antiproliferative activity, and inhibition of tubulin polymerization” (J Med Chem, 2006).

Experiments:
[1] = Cell cycle arrest in KB/HeLa cells by accumulation at S phase at 31.6 nM; format: functional, cell-based; conditions: Homo sapiens
Method in brief: (§1)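 Subconfluent KB/HeLa cells were treated with a concentration series for 24 h at 37 °C, then detached and fixed in 70% ethanol. DNA was stained with propidium iodide alongside RNase digestion and measured by flow cytometry. Phase fractions came from cell-cycle modelling software, and IC50 from nonlinear regression.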

[2] = Cell cycle arrest in KB/HeLa cells by accumulation at S phase at 100 nM; format: functional, cell-based; conditions: Homo sapiens; method in brief: as §1
[3] = Cell cycle arrest in KB/HeLa cells by accumulation at S phase at 316 nM; format: functional, cell-based; conditions: Homo sapiens; method in brief: as §1
[4] = Cell cycle arrest in KB/HeLa cells by accumulation at G2/M phase at 0.3 nM; format: functional, cell-based; conditions: Homo sapiens; method in brief: as §1
[5] = Cell cycle arrest in KB/HeLa cells by accumulation at G2/M phase at 1 nM; format: functional, cell-based; conditions: Homo sapiens; method in brief: as §1
[6] = Cell cycle arrest in KB/HeLa cells by accumulation at G2/M phase at 10 nM; format: functional, cell-based; conditions: Homo sapiens; method in brief: as §1
[7] = Cell cycle arrest in KB/HeLa cells by accumulation at G2/M phase at 31.6 nM; format: functional, cell-based; conditions: Homo sapiens; method in brief: as §1
[8] = Cell cycle arrest in KB/HeLa cells by accumulation at G2/M phase at 100 nM; format: functional, cell-based; conditions: Homo sapiens; method in brief: as §1
[9] = Cell cycle arrest in KB/HeLa cells by accumulation at G2/M phase at 316 nM; format: functional, cell-based; conditions: Homo sapiens; method in brief: as §1
[10] = Cell cycle arrest in KB/HeLa cells by accumulation at G1 phase at 0.3 nM; format: functional, cell-based; conditions: Homo sapiens; method in brief: as §1
[11] = Cell cycle arrest in KB/HeLa cells by accumulation at G1 phase at 1 nM; format: functional, cell-based; conditions: Homo sapiens; method in brief: as §1
[12] = Cell cycle arrest in KB/HeLa cells by accumulation at G1 phase at 3.16 nM; format: functional, cell-based; conditions: Homo sapiens; method in brief: as §1
[13] = Cell cycle arrest in KB/HeLa cells by accumulation at G1 phase at 10 nM; format: functional, cell-based; conditions: Homo sapiens; method in brief: as §1
[14] = Cell cycle arrest in KB/HeLa cells by accumulation at G1 phase at 31.6 nM; format: functional, cell-based; conditions: Homo sapiens; method in brief: as §1
[15] = Cell cycle arrest in KB/HeLa cells by accumulation at G1 phase at 100 nM; format: functional, cell-based; conditions: Homo sapiens; method in brief: as §1
[16] = Cell cycle arrest in KB/HeLa cells by accumulation at G1 phase at 316 nM; format: functional, cell-based; conditions: Homo sapiens; method in brief: as §1
[17] = Cell cycle arrest in KB/HeLa cells by accumulation at G2/M phase; format: functional, cell-based; conditions: Homo sapiens; method in brief: as §1
[18] = Antiproliferative activity against KB/HeLa cells by XTT assay after 48 hrs; format: functional, cell-based; conditions: Homo sapiens
Method in brief: (§2)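 Tumour cell lines were seeded at 1 × 10^3 to 8 × 10^4 cells/well for logarithmic growth and exposed to a concentration series for 48 h. Proliferation was read as cellular metabolic activity by XTT. IC50 came from dose-response curves by nonlinear regression, with at least two replicates.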

RKO [19] = experiment: Antiproliferative activity against RKO cells with ectopic-induced p27kip1-expression by XTT assay after 48 hrs; format: functional, cell-based; conditions: Homo sapiens
Method in brief: (§3)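 RKO colon adenocarcinoma cells carry an ecdysone-inducible p27kip1 vector. On day 1 they were plated with 3 µM ponasterone A (induced, 2 × 10^4 cells/well) or without it (not induced, 6 × 10^3 cells/well) and held 24 h at 37 °C. Compound or DMSO control was then added for 48 h at 37 °C, followed by a standard XTT read-out.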

[20] = Cell cycle arrest in KB/HeLa cells by accumulation at S phase at 0.3 nM; format: functional, cell-based; conditions: Homo sapiens; method in brief: as §1
[21] = Cell cycle arrest in KB/HeLa cells by accumulation at S phase at 1 nM; format: functional, cell-based; conditions: Homo sapiens; method in brief: as §1
[22] = Cell cycle arrest in KB/HeLa cells by accumulation at S phase at 3.16 nM; format: functional, cell-based; conditions: Homo sapiens; method in brief: as §1
[23] = Cell cycle arrest in KB/HeLa cells by accumulation at S phase at 10 nM; format: functional, cell-based; conditions: Homo sapiens; method in brief: as §1
[24] = Cell cycle arrest in KB/HeLa cells by accumulation at G2/M phase at 0.1 nM; format: functional, cell-based; conditions: Homo sapiens; method in brief: as §1
[25] = Cell cycle arrest in KB/HeLa cells by accumulation at G2/M phase at 3.16 nM; format: functional, cell-based; conditions: Homo sapiens
[26] = Cell cycle arrest in KB/HeLa cells by accumulation at G1 phase at 0.1 nM; format: functional, cell-based; conditions: Homo sapiens; method in brief: as §1
[27] = Cell cycle arrest in KB/HeLa cells by accumulation at S phase at 0.1 nM; format: functional, cell-based; conditions: Homo sapiens; method in brief: as §1
K562 = experiment: Antiproliferative activity against human K562 cell line; format: functional, cell-based
Tubulin = Tubulin (Sus scrofa, UniProt P02554+P02550); experiment: Inhibition of tubulin polymerization in porcine brain
SK-OV-3 = experiment: Antiproliferative activity against SKOV3 cells by XTT assay after 48 hrs; format: functional, cell-based; conditions: Homo sapiens, SK-OV-3, 48 h; method in brief: as §2
SF-268 = experiment: Antiproliferative activity against SF268 cells by XTT assay after 48 hrs; format: functional, cell-based; conditions: Homo sapiens, SF-268, 48 h; method in brief: as §2
NCI-H460 = experiment: Antiproliferative activity against NCI-H460 cells by XTT assay after 48 hrs; format: functional, cell-based; conditions: Homo sapiens, NCI-H460, 48 h; method in brief: as §2
RKO [28] = experiment: Antiproliferative activity against RKO cells by XTT assay after 48 hrs; format: functional, cell-based; conditions: Homo sapiens; method in brief: as §3
MDR = experiment: Antiproliferative activity against LT12 MDR cells by XTT assay after 48 hrs; format: functional, cell-based; conditions: Rattus norvegicus; method in brief: as §2
L1210 [29] = experiment: Antiproliferative activity against L1210 cells by XTT assay after 48 hrs; format: functional, cell-based; conditions: Mus musculus, L1210, 48 h; method in brief: as §2
L1210 [30] = experiment: Antiproliferative activity against L1210 VCR cells by XTT assay after 48 hrs; format: functional, cell-based; conditions: Mus musculus, L1210, 48 h; method in brief: as §2
P388 [31] = experiment: Antiproliferative activity against P388 cells by XTT assay after 48 hrs; format: functional, cell-based; conditions: Mus musculus, P388, 48 h; method in brief: as §2
P388 [32] = experiment: Antiproliferative activity against P388 ADR cells by XTT assay after 48 hrs; format: functional, cell-based; conditions: Mus musculus, P388, 48 h; method in brief: as §2
cells = conditions: Rattus norvegicus, LT12, 48 h

`COc1cc2c(c(OC)c1OC)-c1ccc(OC)c(=O)cc1[C@@H](NC(C)=O)CC2` [COLCHICINE] gave an Activity [1] of 11.9%, an Activity [2] of 5.1% and an Activity [3] of 5.2%. For the same compound, the Activity [4] was 10.1%, the Activity [5] was 10% and the Activity [6] was 32.1%. The Activity [7] was 87.6%, the Activity [8] was 94.7% and the Activity [9] was 94.5%. It also gave an Activity [10] of 63.3%, an Activity [11] of 64.7% and an Activity [12] of 64.3%. The Activity [13] was 32.2%, the Activity [14] was 0.5% and the Activity [15] was 0.3%. It also gave an Activity [16] of 0.3%, an EC50 [17] of 14 nM and an IC50 [18] of 30 nM. The IC50 (RKO [19]) was over 10000 nM, the Activity [20] was 26.6% and the Activity [21] was 25.4%. It also gave an Activity [22] of 25.1% and an Activity [23] of 35.7%.

With `CC[C@]1(O)C[C@H]2CN(CCc3c([nH]c4ccccc34)[C@@](C(=O)OC)(c3cc4c(cc3OC)N(C=O)[C@H]3[C@@](O)(C(=O)OC)[C@H](OC(C)=O)[C@]5(CC)C=CCN6CC[C@]43[C@@H]65)C2)C1` [VINCRISTINE] the Activity [1] was 7.2%, the Activity [2] was 4.8% and the Activity [3] was 5.9%. It also gave an Activity [24] of 11.1%, an Activity [4] of 11.7% and an Activity [5] of 17.2%. For the same compound, the Activity [25] was 65.8%, the Activity [6] was 86.7% and the Activity [7] was 92.6%. For the same compound, the Activity [8] was 95.1%, the Activity [9] was 93.8% and the Activity [26] was 61.2%. It also gave an Activity [10] of 64.5%, an Activity [11] of 53.7% and an Activity [12] of 6.5%. The Activity [13] was 0.5%, the Activity [14] was 1% and the Activity [15] was 0.2%. For the same compound, the Activity [16] was 0.2%, the EC50 [17] was 2.4 nM and the Activity [27] was 27.7%. For the same compound, the Activity [20] was 24%, the Activity [21] was 28.3% and the Activity [22] was 26%. The Activity [23] was 13.1%.

`COc1ccc(COc2c3ccccc3cc3sccc23)cc1` gave an IC50 (K562) of 250 nM, an IC50 (Tubulin) of 1520 nM and an IC50 [18] of 470 nM. For the same compound, the IC50 (SK-OV-3) was 270 nM, the IC50 (SF-268) was 430 nM and the IC50 (NCI-H460) was 980 nM. It also gave an IC50 (RKO [19]) of over 9000 nM and an IC50 (RKO [28]) of 280 nM.

`COC(=O)Nc1nc2cc(C(=O)c3cccs3)ccc2[nH]1` [NOCODAZOLE] showed an Activity [1] of 25.7%, an Activity [2] of 26.1% and an Activity [3] of 6%. The Activity [5] was 11.1%, the Activity [25] was 10.6% and the Activity [6] was 10%. For the same compound, the Activity [7] was 9.9%, the Activity [8] was 51.4% and the Activity [9] was 93.2%. It also gave an Activity [11] of 65.2%, an Activity [12] of 64.6% and an Activity [13] of 64.2%. The Activity [14] was 64.4%, the Activity [15] was 22.3% and the Activity [16] was 0.9%. For the same compound, the EC50 [17] was 91 nM, the IC50 [18] was 140 nM and the IC50 (RKO [19]) was over 10000 nM. The IC50 (MDR) was 70 nM, the IC50 (L1210 [29]) was 50 nM and the IC50 (L1210 [30]) was 90 nM. For the same compound, the IC50 (P388 [31]) was 80 nM, the IC50 (P388 [32]) was 170 nM and the Activity [21] was 23.6%. The Activity [22] was 24.8%, the Activity [23] was 25.7% and the IC50 (cells) was 40 nM.
